The record followed here is ChEMBL document CHEMBL4673376 (Bioorg Med Chem Lett, 2021).

A short description of test [1]: Inhibition of rat intestinal sucrase. Type of test: tissue-based, Intestine. In outline: (§1)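 Enzyme preparations came from small intestine tissue (rat or human, as the line states). Inhibition is reported as IC50.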
Test [2] can be described thus: Inhibition of rat intestinal maltase. It counts as tissue-based, Intestine. In short, it runs like this: as §1
Test [3] deals with T1, Maltase-glucoamylase (Homo sapiens, UniProt O43451). Description: Inhibition of human intestinal maltase. It counts as tissue-based, Intestine. In short, it runs like this:
as §1

Test [4] can be described thus: Inhibition of rat intestinal isomaltase. Type of test: tissue-based, Intestine. In short, it runs like this:
as §1

The target of test [5] is T1, Maltase-glucoamylase. Description: Inhibition of recombinant human maltase-glucoamylase using p-nitrophenyl-alpha-D-glucopyranoside as substrate incubated for 35 mins by microtiter plate reader analysis.
A short description of test [6]: Inhibition of rat intestinal maltase using maltose as substrate incubated for 30 mins and immediately heated for 2 mins by glucose oxidase method. Type of test: tissue-based, Intestine. In outline:
as §1

The nature of test [7]: Inhibition of rat intestinal isomaltase using isomaltose as substrate incubated for 30 mins and immediately heated for 2 mins by glucose oxidase method. Type of test: tissue-based, Intestine. In outline: as §1
A short description of test [8]: Inhibition of rat intestinal sucrase using sucrose as substrate incubated for 30 mins and immediately heated for 2 mins by glucose oxidase method. Type of test: tissue-based, Intestine. In outline:
as §1

For test [9], the target named is T1, Maltase-glucoamylase. The test can be described thus: Inhibition of human intestinal maltase using maltose as substrate incubated for 30 mins and immediately heated for 2 mins by glucose oxidase method. Type of test: tissue-based, Intestine. In short, it runs like this:
as §1

T1 sequence (O43451 whole entry): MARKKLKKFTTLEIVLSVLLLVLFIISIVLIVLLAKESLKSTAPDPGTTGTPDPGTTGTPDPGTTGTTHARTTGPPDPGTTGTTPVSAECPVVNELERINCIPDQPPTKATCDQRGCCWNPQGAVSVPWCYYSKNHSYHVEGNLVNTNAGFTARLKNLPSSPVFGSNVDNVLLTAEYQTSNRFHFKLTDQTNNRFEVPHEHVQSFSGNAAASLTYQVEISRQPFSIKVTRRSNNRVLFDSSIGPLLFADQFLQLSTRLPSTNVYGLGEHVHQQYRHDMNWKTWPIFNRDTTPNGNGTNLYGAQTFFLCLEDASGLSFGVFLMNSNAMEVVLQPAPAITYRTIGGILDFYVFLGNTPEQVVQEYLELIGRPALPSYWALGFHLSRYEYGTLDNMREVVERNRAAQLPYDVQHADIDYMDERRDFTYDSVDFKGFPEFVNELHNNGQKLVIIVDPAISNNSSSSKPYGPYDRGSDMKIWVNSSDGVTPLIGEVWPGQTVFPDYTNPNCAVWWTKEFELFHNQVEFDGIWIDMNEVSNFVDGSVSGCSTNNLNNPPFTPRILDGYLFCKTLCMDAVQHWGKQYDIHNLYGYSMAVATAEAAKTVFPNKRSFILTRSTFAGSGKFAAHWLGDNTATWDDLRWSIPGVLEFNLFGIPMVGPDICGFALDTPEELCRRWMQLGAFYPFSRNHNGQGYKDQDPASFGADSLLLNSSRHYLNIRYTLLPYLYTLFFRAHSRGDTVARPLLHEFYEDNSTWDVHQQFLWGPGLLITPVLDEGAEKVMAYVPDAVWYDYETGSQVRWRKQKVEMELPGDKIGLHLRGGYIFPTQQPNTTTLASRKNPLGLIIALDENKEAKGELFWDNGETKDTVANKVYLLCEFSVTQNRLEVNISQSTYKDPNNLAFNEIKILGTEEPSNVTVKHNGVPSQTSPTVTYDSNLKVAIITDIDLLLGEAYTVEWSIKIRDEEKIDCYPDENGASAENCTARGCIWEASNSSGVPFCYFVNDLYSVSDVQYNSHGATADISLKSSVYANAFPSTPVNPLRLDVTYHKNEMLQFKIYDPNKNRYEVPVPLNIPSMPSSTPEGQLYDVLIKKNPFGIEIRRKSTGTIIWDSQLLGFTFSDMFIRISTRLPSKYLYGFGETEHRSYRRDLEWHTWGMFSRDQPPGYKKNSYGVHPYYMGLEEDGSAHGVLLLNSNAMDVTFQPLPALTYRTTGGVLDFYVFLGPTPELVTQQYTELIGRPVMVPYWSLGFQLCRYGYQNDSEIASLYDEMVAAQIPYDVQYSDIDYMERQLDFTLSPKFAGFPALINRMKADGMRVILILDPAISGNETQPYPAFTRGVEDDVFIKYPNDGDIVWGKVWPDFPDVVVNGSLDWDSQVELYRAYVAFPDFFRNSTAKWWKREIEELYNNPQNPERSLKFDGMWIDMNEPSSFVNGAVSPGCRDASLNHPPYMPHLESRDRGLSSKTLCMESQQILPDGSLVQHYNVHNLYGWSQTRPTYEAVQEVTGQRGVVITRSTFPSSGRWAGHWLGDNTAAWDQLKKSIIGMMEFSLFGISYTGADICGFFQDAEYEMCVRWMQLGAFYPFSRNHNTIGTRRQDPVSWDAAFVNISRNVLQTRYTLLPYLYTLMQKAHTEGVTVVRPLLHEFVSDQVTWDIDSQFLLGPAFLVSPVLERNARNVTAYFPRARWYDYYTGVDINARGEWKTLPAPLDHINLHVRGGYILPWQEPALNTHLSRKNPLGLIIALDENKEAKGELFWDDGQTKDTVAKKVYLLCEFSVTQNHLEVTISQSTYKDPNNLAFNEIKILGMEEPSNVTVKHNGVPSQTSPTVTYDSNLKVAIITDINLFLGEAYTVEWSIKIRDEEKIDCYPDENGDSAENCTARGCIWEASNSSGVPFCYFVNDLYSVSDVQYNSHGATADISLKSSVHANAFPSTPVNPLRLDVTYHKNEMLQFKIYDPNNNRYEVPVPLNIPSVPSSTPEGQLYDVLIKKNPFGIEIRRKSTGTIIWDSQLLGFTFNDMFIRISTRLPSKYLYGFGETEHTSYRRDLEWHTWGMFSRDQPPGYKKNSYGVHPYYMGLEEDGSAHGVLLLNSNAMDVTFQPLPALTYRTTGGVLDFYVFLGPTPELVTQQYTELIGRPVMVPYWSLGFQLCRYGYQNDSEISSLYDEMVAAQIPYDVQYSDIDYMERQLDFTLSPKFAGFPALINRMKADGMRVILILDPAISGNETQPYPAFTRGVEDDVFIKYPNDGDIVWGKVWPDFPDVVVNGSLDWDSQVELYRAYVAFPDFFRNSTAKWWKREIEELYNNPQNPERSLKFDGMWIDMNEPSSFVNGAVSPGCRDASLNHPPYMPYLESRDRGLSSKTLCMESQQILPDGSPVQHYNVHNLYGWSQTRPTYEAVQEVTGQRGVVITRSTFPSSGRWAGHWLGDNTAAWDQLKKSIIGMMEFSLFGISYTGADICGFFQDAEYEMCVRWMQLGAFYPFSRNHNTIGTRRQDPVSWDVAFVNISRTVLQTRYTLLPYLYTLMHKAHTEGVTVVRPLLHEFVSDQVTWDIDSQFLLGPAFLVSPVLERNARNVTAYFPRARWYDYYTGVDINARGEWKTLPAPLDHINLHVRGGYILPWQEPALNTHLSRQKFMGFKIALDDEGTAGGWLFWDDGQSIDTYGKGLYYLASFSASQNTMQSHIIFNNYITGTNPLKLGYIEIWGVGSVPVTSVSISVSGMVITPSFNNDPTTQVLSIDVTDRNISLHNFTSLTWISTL

What is called IC50 is the point on the concentration scale where inhibition reaches its midpoint. Read a low IC50 as inhibition by little substance. For `CCCCCC[C@@H](O)[C@H](OS(=O)(=O)[O-])[C@H](O)C[S@+]1C[C@@H](O)[C@H](O)[C@H]1CO`, the IC50 turned out to be 290 nM in [1], 7700 nM in test [2], 1700 nM against Maltase-glucoamylase [3] and 4800 nM in [4].
Usually Ki stands for the dissociation constant of the complex between target and ligand, obtained from inhibition or displacement. Consider `CCCC[S+]1C[C@@H](O)[C@H](O)[C@H]1CO` (single isomer, unassigned), for which, at Maltase-glucoamylase [5], the Ki was 32000 nM.
Consider `C[C@H]1O[C@H](O[C@H]2[C@H](O)[C@@H](O)[C@@H](O[C@H]3[C@H](O)[C@@H](O)C(O)O[C@@H]3CO)O[C@@H]2CO)[C@H](O)[C@@H](O)[C@@H]1N[C@H]1C=C(CO)[C@@H](O)[C@H](O)[C@H]1O` (stereo partly specified) [ACARBOSE], for which the 50% inhibitory concentration (IC50) in test [1] was 1500 nM; in [2], 1700 nM; in test [4], 645000 nM.
Consider `[O-][C@@H](CO)[C@H](O)C[S@+]1C[C@@H](O)[C@H](O)[C@H]1CO` [NEOSALACINOL], for which the IC50 in test [6] came to 8000 nM; in test [7] it was 300 nM; in test [8], 1300 nM; at Maltase-glucoamylase [9], 9000 nM.
Take `CCCCCCCC[C@@H](O)[C@H](O)[C@H](O)C[S@+]1C[C@@H](O)[C@H](O)[C@H]1CO`: the IC50 in [1] was 380 nM; in [2], 2500 nM; on Maltase-glucoamylase [3], 2000 nM; in test [4] it was 400 nM.
For the compound `CCCCCCCCCC[C@@H](O)[C@H](OS(=O)(=O)[O-])[C@H](O)C[S@+]1C[C@@H](O)[C@H](O)[C@H]1CO`, the IC50 came out at 170 nM in test [1], 6300 nM in [2], 1500 nM on Maltase-glucoamylase [3] and 4400 nM in test [4].
As for `CCC[C@@H](O)[C@H](OS(=O)(=O)[O-])[C@H](O)C[S@+]1C[C@@H](O)[C@H](O)[C@H]1CO`, the IC50 in test [1] stood at 730 nM; in test [2], 5400 nM; on Maltase-glucoamylase [3] it was 4800 nM; in [4], 2900 nM.
The like results for `CCCCCCCC[C@@H](O)[C@H](OS(=O)(=O)[O-])[C@H](O)C[S@+]1C[C@@H](O)[C@H](O)[C@H]1CO` were, in that order, 150 nM, 7200 nM, 1200 nM and 5400 nM.
Take `CCCCCCCCCCCCCC[S@+]1C[C@@H](O)[C@H](O)[C@H]1CO`: the Ki on Maltase-glucoamylase [5] was 6000 nM.
Take `CCC[C@@H](O)[C@H](O)[C@H](O)C[S@+]1C[C@@H](O)[C@H](O)[C@H]1CO`: the IC50 in test [1] came to 1400 nM; in [2] it was 4800 nM; against Maltase-glucoamylase [3], 5000 nM; in test [4], 490 nM.
Consider `O=S(=O)([O-])O[C@@H](CO)[C@H](O)C[S@+]1C[C@@H](O)[C@H](O)[C@H]1CO` [SALACINOL], for which the values for the IC50 in test [6], in [7] and in test [8] were 5200 nM, 1300 nM and 1600 nM, respectively.
